In publication PMC9382226 (Inorganic chemistry, 2022):
“Also recorded” adds a separate entry of the source.

Assays:
mice = assay: Ex vivo biodistribution of uranium in mice by ICP-MS; conditions: for uranium uptake in bone (tibia) / clearance from blood / uranium in soft organs (lung, liver, kidney, spleen): 4 mg/kg intravenous injection, ICP-MS; for uranium uptake in bone (tibia): 30 min, 2 h and 24 h; for stability of the uranium complex in vivo: biodistribution, label is the ligand of the complex
[1] = Ligand protonation constants by semi-batch spectrophotometric titration; assay type: physicochemical; conditions: 25 °C, I = 0.1 M KCl
How it was run: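 Semi-batch spectrophotometric titration of test ligands (those not titrated potentiometrically) at 25 °C, ionic strength 0.1 M with KCl as supporting electrolyte; protonation constants fitted from the titration data; uncertainty given as standard deviation of the last digit.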

[2] = assay type: binding; conditions: [UO2^2+]tot = 10^−6 M, [L]tot = 10^−5 M, 25 °C, I = 0.1 M KCl
[3] = assay type: binding; conditions: for k2 (pH 7.4), second-order rate constant for complexation of UO2^2+: TRIS buffer pH 7.4, 25 °C; for k2 (pH 5), second-order rate constant for complexation of UO2^2+: aqueous citrate buffer pH 5, 25 °C
[4] = Ligand protonation constants by potentiometric titration; assay type: physicochemical; conditions: 25 °C, I = 0.1 M KCl
[5] = Kinetic stability challenge with hydroxyapatite; assay type: physicochemical; conditions: 2000 equiv. HAP, 0.1 M TRIS, 37 °C, arsenazo III indicator
[6] = Initial pH potentiometric experiments with UO2^2+; assay type: binding; conditions: lowest electrode-calibrated pH value of 2.4
[7] = Aqueous solubility of the complexes; assay type: physicochemical; conditions: in words

| SMILES | uranium uptake in bone (tibia) (mice) | clearance from blood (mice) | uranium in soft organs (lung, liver, kidney, spleen) (mice) | pUO2 (pH 7.4) = −log[UO2^2+]free [2] | k2 (pH 7.4), second-order rate constant for complexation of UO2^2+ [3] [M^−1 s^−1] | k2 (pH 5), second-order rate constant for complexation of UO2^2+ [3] [M^−1 s^−1] | stability of the uranium complex in vivo (mice) | also measured |
| --- | --- | --- | --- | --- | --- | --- | --- | --- |
| O=C([O-])c1cccc(CNCCNCc2cccc(C(=O)[O-])n2)n1.[O]=[U+2]=[O] [[UO2(dedpa)]] | minimal uptake in the bone | rapidly cleared from the blood | low but detectable values of uranium were found in the lung, liver and kidney | – | – | – | – | – |
| Oc1cccc2ccc(CNCCNCc3ccc4cccc(O)c4n3)nc12 [H2hox] | – | – | – | 19.80 | 3420 ± 340 | 73 ± 5 | stable in vivo | pKa1 [1]: 11.0(1); pKa2 [1]: 10.10(8); pKa3 [1]: 8.63(5); pKa4 [1]: 6.1(3) |
| O=C(O)c1cccc(CNC2CCCCC2NCc2cccc(C(=O)O)n2)n1 (stereo not drawn) [H2CHXdedpa] | – | – | – | 17.72 | 1190 ± 150 | 1320 ± 140 | stable in vivo | pKa1 [4]: 9.39(2); pKa2 [4]: 6.43(6); pKa3 [4]: 3.15(6); pKa4 [4]: 2.40(8) |
| O.O.O.O.O.O.O=[N+]([O-])O.O=[N+]([O-])O.[O]=[U]=[O] [UO2(NO3)2·6H2O] | – | – | – | – | – | – | – | original uranium remaining in solution with HAP ([5]; after 12 h): 10%; uranium remaining in solution with HAP ([5]; by 120 h): undetectable |
| O=C([O-])c1cccc(CNC2CCCCC2NCc2cccc(C(=O)[O-])n2)n1.[O]=[U+2]=[O] (stereo not drawn) [[UO2(CHXdedpa)]] | minimal uptake in the bone | rapidly cleared from the blood | low but detectable values of uranium were found in the lung, liver and kidney | – | – | – | – | – |
| O=C(O)c1cccc(CNCCNCc2cccc(C(=O)O)n2)n1 [H2dedpa] | – | – | – | 17.46 | 450 ± 40 | 420 ± 28 | stable in vivo | pKa1 [4]: 8.95(3); pKa2 [4]: 6.32(6); pKa3 [4]: 3.15(6); pKa4 [4]: 2.28(7); free UO2^2+ present [6]: < 5% |
| [O-]c1cccc2ccc(CNC3CCCCC3NCc3ccc4cccc([O-])c4n3)nc12.[O]=[U+2]=[O] (stereo not drawn) [[UO2(CHXhox)]] | – | – | – | – | – | – | – | aqueous solubility [7]: low solubility in water; also recorded: poor aqueous solubility; lethality upon injection (mice; intravenous injection): precipitation in the circulatory system upon injection causing lethality |
| [O-]c1cccc2ccc(CNCCNCc3ccc4cccc([O-])c4n3)nc12.[O]=[U+2]=[O] [[UO2(hox)]] | minimal uptake in the bone | rapidly cleared from the blood | significant accumulation of uranium in the lungs | – | – | – | – | – |
| Oc1cccc2ccc(CNC3CCCCC3NCc3ccc4cccc(O)c4n3)nc12 (stereo not drawn) [H2CHXhox] | – | – | – | 19.98 | 2850 ± 380 | 140 ± 5 | – | pKa1 [1]: 10.95(9); pKa2 [1]: 10.18(2); pKa3 [1]: 8.72(7); pKa4 [1]: 5.37(2) |
